# The list is not random: actives were taken first. Their share in the collection is about 4.9%.
# STAT1 act: increases IFN-gamma driven STAT1 reporter signal | actives 2.6% (n = 200,000) | NIH 3T3 STAT1-luciferase reporter, luminescence; 100% = IFN-gamma alone, no compound | activation (% of control), % at 5.5 µM;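 active = activation above the screen-wide mean activation plus 3 SD, cut at about 130% in these data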;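 also: raw ratio to IFN-gamma control signal so 100% means no change and 0% no light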
# STAT1 inh: reduces IFN-gamma driven STAT1 reporter signal; NIH 3T3 STAT1-luciferase reporter, luminescence; inhibition, % at 5.5 µM; actives 0.35% (n = 200,000); AID 920;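 active = inhibition above a set limit, the mean inhibition across all tested compounds plus 3 SD, cut at about 34% in these data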;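 also: 0% = IFN-gamma with DMSO and 100% = IFN-gamma with 300 µM nifuroxazide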
# STAT3 blocker: STAT3 signaling inhibition | U3A cells, IL-6 STAT3-luciferase reporter, luminescence; host cell line lacks STAT1 | inhibition, % at 5.5 µM | actives 0.89% (n = 190,000);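 active = inhibition above the mean inhibition across all screened compounds plus 3 SD, cut at about 44% in these data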;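 also: 0% = DMSO only wells and 100% = 100 µM nifuroxazide control wells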
# STAT3 activator: STAT3 signaling activation; U3A cells, IL-6 STAT3-luciferase reporter, luminescence; 100% = signal with IL-6 EC80 alone; actives 0.91% (n = 190,000); activation (% of control), % at 5.6 µM; AID 871;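 active = activation above the screen-wide mean of compound activation plus 3 SD, cut at about 130% in these data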;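 also: 0% = background luminescence of wells with medium and substrate only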
#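 Material: STAT3-luciferase reporter U3A cells. Controls: IL-6-treated wells, 100% activation. Read-out: % activation versus median of IL-6-stimulated wells. Probe or stimulus: IL-6 stimulus at 33 ng/mL final. Timing: compound 1 h, then IL-6 6 h at 37 °C. Signal: reporter luminescence signal.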
# NF-kB neuron act: raises NF-kB expression in human neuronal cells; actives 1.6% (n = 190,000); fold change at 12.5 µM; AID 1239; NF-kB reporter expression; active compounds read high; in the data active = fold change above about 3.3
# APP 5'UTR act: APP 5'UTR luciferase reporter activation; SH-SY5Y APP 5'UTR luciferase reporter, luminescence; zero percent = DMSO vehicle wells; activation, % at 2 µM; AID 1276; actives 1% (n = 190,000);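 active = activation above a set limit, based on mean plus 3 SD of controls, cut at about 140% in these data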
# STAT1 act conf: STAT1 activation, confirmation assay. shares compounds with STAT1 act. NIH 3T3 STAT1-luciferase reporter, IFN-gamma potentiation, luminescence; 100% = IFN-gamma EC80 alone, no compound. activation (% of control), % at 5.7 µM. actives 97% (n = 1,200);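 active = activation above a set limit carried over from the earlier primary STAT1 screen, cut at about 140% in these data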;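 also: simple ratio to median IFN-gamma plus DMSO wells so 0% means no light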
# NFkB act STAT1ct: activates NF-kappaB, counter-screen to STAT1 activators; actives 43% (n = 1,200); shares compounds with STAT1 act; HEK293T NF-kB luciferase reporter, TNF-alpha stimulated, luminescence; 100% = TNF-alpha with vehicle only; activation (% of control), % at 5.7 µM;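 active = activation above the mean of solvent-only control wells plus 3 SD, set per campaign, cut at about 130% in these data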;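 also: TNF-alpha given at a submaximal dose yielding about 80% of full reporter signal; values are well signal over median control so 100% means no change and 0% no light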
# STAT3 act STAT1c: counter-screen for STAT1 activators: human STAT3 activation; shares compounds with STAT1 act; U3A cells STAT3-luciferase reporter, IL-6, luminescence; cells lack STAT1; 100 = IL-6 alone, no compound effect; activation (% of control), % at 5.7 µM; actives 46% (n = 1,200);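 active = activation above the solvent-only control well mean plus 3 SD, set per plate batch, cut at about 110% in these data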;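 also: 0% = no luminescence and 100% = median IL-6 plus DMSO wells; higher means more STAT3 reporter activation so hits are non-selective activators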
# An asterisk follows results filed as active; x = not tested or not shown.
SMILES,STAT1 act,STAT1 inh,STAT3 blocker,STAT3 activator,NF-kB neuron act,APP 5'UTR act,STAT1 act conf,NFkB act STAT1ct,STAT3 act STAT1c
CCOc1ccccc1CNC(=O)c1c([N+](=O)[O-])c(C)nn1C,94,7,15,91,0.98,-10,x,x,x
Cc1ccc2c(c1)C(=O)C(=O)N2CCCOc1ccccc1C,105,-8,6,97,1.2,53,x,x,x
O=C(COc1ccccc1)Nc1nc(-c2ccc(S(=O)(=O)N3CCOCC3)cc2)cs1,93,8,16,90,0.57,20,x,x,x
CC(C)CC1(C)N=C(c2ccccc2)C(=S)N1 (stereo not drawn),97,2,0,102,1.3,23,x,x,x
Fc1cccc2sc(Nc3nc4cc5c(cc4s3)OCO5)nc12,175*,-84,-18,115,3.5*,139*,213*,141*,125*
Nc1nn(-c2ccccc2)c(N)c1N=Nc1ccccc1F,219*,-133,3,98,14*,181*,306*,125,107
COC(=O)c1ccc(NC(=O)COc2ccc(S(=O)(=O)NC(C)(C)C)cc2)cc1,102,-2,11,98,1.3,11,x,x,x
CCOCCCn1c(SCc2nc3ccccc3s2)nc2ccccc2c1=O,118,-20,-28,125,0.93,29,x,x,x
CC(=O)c1cccc(Nc2nc(-c3ccccc3)cs2)c1,168*,-74,3,106,4.8*,170*,230*,152*,112*
Cc1cccc(N/C=C/c2onc(C)c2[N+](=O)[O-])c1,155*,-57,-18,115,1.1,16,199*,141*,107
COc1ccccc1-c1n[nH]c(=S)n1N,96,6,15,91,1.5,13,x,x,x
O=C(N/N=C/c1ccc2c(c1)OCO2)c1cccs1,174*,-84,14,92,4.3*,72,204*,134*,117*
Cc1cccc(/N=C/c2c(O)[nH]c3ccccc23)n1,158*,-64,-8,111,3.4*,122,171*,112,124*
COc1ccccc1-c1nc(-c2ccncc2)no1,159*,-65,14,92,2.3,106,188*,131,111*
Cc1cc(C)c(C(=O)CSc2nc3ccccc3c(=O)[nH]2)cc1C,102,0,8,97,1.2,-4,x,x,x
CCCN(CCC)C(=O)Cn1c(=O)n(CCCCCC(=O)Nc2ccccc2)c(=O)c2sccc21,101,-2,-7,105,1.1,24,x,x,x
Cc1cccc(-c2nnc(SCc3ccccc3)o2)c1,117,-18,8,96,2.2,45,x,x,x
COc1ccc2oc(=N)c(C(=O)Nc3ccccc3)cc2c1,162*,-69,-12,111,5.2*,133,196*,138*,136*
COc1ccc(Cl)cc1-c1nc(-c2ccncc2)no1,105,-11,6,97,1.2,-7,x,x,x
CC(C)OCCCn1c(SCC(=O)N2CCc3ccccc32)nc2ccccc2c1=O,101,-1,-16,114,0.63,26,x,x,x
COc1ccc(CC(=O)Nc2nnc(C(C)C)s2)cc1,102,-4,5,100,1.4,16,x,x,x
